Assay results from paper PMC9302689 (British Journal of Clinical Pharmacology, 2022).

Legend:
[1] = test system: healthy male subjects; assay: ECG, QTcF interval; assay type: in vivo, human
Outline: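 Randomized, double-blind, placebo-controlled single ascending dose study in healthy men, dosed 3–200 mg after an overnight fast. 12-lead ECGs were recorded in triplicate, 1 min apart, after 5 min rest in the semi-recumbent position, at scheduled times. QTc and other intervals were derived automatically from the digital ECGs by the Marquette 12SL algorithm.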

[2] = test system: healthy male subjects; assay: VAS Bond and Lader; assay type: in vivo, human; conditions: 12-hour post-dose period
Outline: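 Subjects marked 16 horizontal 100 mm visual analogue scales twice pre-dose and at 0.5–10 h after a single dose or placebo. Three factors were derived: alertness from 9 scores, mood from 5 and calmness from 2. Change from baseline over 12 h was analysed by MMRM against pooled placebo, with baseline as covariate.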

SMILES: CN1CCC23CCCCC2C1Cc1ccc(C(N)=O)cc13 (stereo not drawn) [ALKS 7119, (9α, 13α)‐17‐methylmorphinan‐3‐carboxamide]
- Subjects with QTcF increases from baseline of 30–60 ms ([1]; all ALKS 7119 groups, only at 50 mg or higher, none in placebo): 8.8%
- QTcF interval increases compared to baseline ([1]; doses of ≥50 mg): 30 to 60 ms
- Highest individual QTcF value ([1]; subject treated with 200 mg): 475 ms
- Increase of QTcF compared to baseline at highest individual value ([1]; subject treated with 200 mg): 33 ms
- VAS Bond and Lader “calmness”, LSM CFB ([2]; 3 mg single oral dose): 6.65 mm
- VAS Bond and Lader “mood”, LSM CFB ([2]; 3 mg single oral dose): 6.17 mm
- VAS Bond and Lader “subjective alertness”, LSM CFB ([2]; 3 mg single oral dose): 1.64 mm
- VAS Bond and Lader “calmness”, LSM CFB ([2]; 10 mg single oral dose): −0.31 mm
- VAS Bond and Lader “mood”, LSM CFB ([2]; 10 mg single oral dose): −0.04 mm
- VAS Bond and Lader “subjective alertness”, LSM CFB ([2]; 10 mg single oral dose): 0.03 mm
- VAS Bond and Lader “calmness”, LSM CFB ([2]; 25 mg single oral dose): −0.57 mm
- VAS Bond and Lader “mood”, LSM CFB ([2]; 25 mg single oral dose): −0.14 mm
- VAS Bond and Lader “subjective alertness”, LSM CFB ([2]; 25 mg single oral dose): 0.26 mm
- VAS Bond and Lader “calmness”, LSM CFB ([2]; 50 mg single oral dose): 3.6 mm
- VAS Bond and Lader “mood”, LSM CFB ([2]; 50 mg single oral dose): 4.47 mm
- VAS Bond and Lader “subjective alertness”, LSM CFB ([2]; 50 mg single oral dose): 0.96 mm
- VAS Bond and Lader “calmness”, LSM CFB ([2]; 75 mg single oral dose): 0.26 mm
- VAS Bond and Lader “mood”, LSM CFB ([2]; 75 mg single oral dose): −0.82 mm
- VAS Bond and Lader “subjective alertness”, LSM CFB ([2]; 75 mg single oral dose): −1.02 mm
- VAS Bond and Lader “calmness”, LSM CFB ([2]; 100 mg single oral dose): 0.58 mm
- VAS Bond and Lader “mood”, LSM CFB ([2]; 100 mg single oral dose): 0.56 mm
- VAS Bond and Lader “subjective alertness”, LSM CFB ([2]; 100 mg single oral dose): 0.57 mm
- VAS Bond and Lader “calmness”, LSM CFB ([2]; 125 mg single oral dose): 0.46 mm
- VAS Bond and Lader “mood”, LSM CFB ([2]; 125 mg single oral dose): 1.63 mm
- VAS Bond and Lader “subjective alertness”, LSM CFB ([2]; 125 mg single oral dose): −0.56 mm
- VAS Bond and Lader “calmness”, LSM CFB ([2]; 150 mg single oral dose): 2.59 mm
- VAS Bond and Lader “mood”, LSM CFB ([2]; 150 mg single oral dose): 3.35 mm
- VAS Bond and Lader “subjective alertness”, LSM CFB ([2]; 150 mg single oral dose): 1.94 mm
- VAS Bond and Lader “calmness”, LSM CFB ([2]; 175 mg single oral dose): 0.08 mm
- VAS Bond and Lader “mood”, LSM CFB ([2]; 175 mg single oral dose): 0.11 mm
- VAS Bond and Lader “subjective alertness”, LSM CFB ([2]; 175 mg single oral dose): −1.17 mm
- VAS Bond and Lader “calmness”, LSM CFB ([2]; 200 mg single oral dose): 0.68 mm
- VAS Bond and Lader “mood”, LSM CFB ([2]; 200 mg single oral dose): 0.51 mm
- VAS Bond and Lader “subjective alertness”, LSM CFB ([2]; 200 mg single oral dose): 0.09 mm
